Assay [1] deals with Kappa-type opioid receptor (Homo sapiens, UniProt P41145). The experiment in a line: Inhibition of kappa opioid receptor.
Assay [2] in a line: Induction of growth hormone release from Sprague-Dawley rat pituitary cells at 1 uM after 20 mins by RIA assay relative to ghrelin. It is filed as functional, Pituitary gland cell. In a few lines:
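Pituitary cells from 6–8-week-old male SD rats plated on poly-D-lysine and cultured 3 days at 37 °C. Washed with DMEM assay buffer (20 mM Hepes, 0.3% BSA) and held 5 min at 37 °C. Treated with rat ghrelin or compound for 20 min, then GH release measured as % of maximal ghrelin response. Means of three determinations.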

Assay [3] deals with Growth hormone secretagogue receptor type 1 (Rattus norvegicus) (UniProt O08725). Put plainly: Agonist activity at rat GHSR expressed in CHO cells assessed as increase in ghrelin-induced [3H]IP accumulation at 10 uM after 1 hr by scintillation counting relative to ghrelin. It counts as functional, cell-based. In a few lines:
(§1)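 CHO cells stably expressing human or rat GHSR labelled 12 h with 3H-inositol (1 µCi/mL in DMEM), then exposed to ghrelin or compound at 37 °C for 1.0 h. Lysis with 20 mM formic acid, 4 °C, 4 h. Extract taken onto SPA beads, 12 h in the dark, then radioactivity counted. IP accumulation expressed as % of maximal ghrelin response at 10, 1.0 and 0.1 µM.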

In assay [4] the target is 5-hydroxytryptamine receptor 2A (Homo sapiens, UniProt P28223). Put plainly: Inhibition of 5HT2A (receptor).
Another assay deals with Histamine H2 receptor (Homo sapiens, UniProt P25021). Put plainly: Inhibition of histamine H2 receptor.
Assay [5] has as its target Sodium-dependent dopamine transporter (Homo sapiens, UniProt Q01959). The experiment in a line: Inhibition of DAT.
Assay [6] has as its target Sodium-dependent serotonin transporter (Homo sapiens, UniProt P31645). Put plainly: Inhibition of SERT.
Assay [7] has as its target Sodium-dependent noradrenaline transporter (Homo sapiens, UniProt P23975). The experiment in a line: Inhibition of NET.
The target in another assay is D(3) dopamine receptor (Homo sapiens, UniProt P35462). Put plainly: Inhibition of dopamine D3 receptor.
For assay [8], the target named is T1, Alpha-2A adrenergic receptor (Homo sapiens, UniProt P08913).
T1 sequence (P08913 whole entry): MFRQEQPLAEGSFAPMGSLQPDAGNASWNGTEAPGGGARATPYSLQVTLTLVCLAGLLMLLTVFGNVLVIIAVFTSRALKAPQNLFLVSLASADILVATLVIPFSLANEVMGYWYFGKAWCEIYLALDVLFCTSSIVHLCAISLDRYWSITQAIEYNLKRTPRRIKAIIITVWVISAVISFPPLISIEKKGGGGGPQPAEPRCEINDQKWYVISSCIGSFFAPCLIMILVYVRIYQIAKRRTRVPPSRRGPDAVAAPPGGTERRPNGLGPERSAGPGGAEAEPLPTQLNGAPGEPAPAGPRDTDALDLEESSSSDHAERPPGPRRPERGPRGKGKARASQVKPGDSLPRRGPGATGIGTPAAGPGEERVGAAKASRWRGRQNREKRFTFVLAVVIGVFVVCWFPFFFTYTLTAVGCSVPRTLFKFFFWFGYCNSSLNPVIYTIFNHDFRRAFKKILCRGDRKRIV
Put plainly: Inhibition of alpha2A adrenergic receptor.

The next assay concerns the target Mu-type opioid receptor (Homo sapiens, UniProt P35372). Put plainly: Inhibition of mu opioid receptor.
Assay [9] deals with T2, 5-hydroxytryptamine receptor 2C (Homo sapiens, UniProt P28335).
T2 sequence (P28335 whole entry): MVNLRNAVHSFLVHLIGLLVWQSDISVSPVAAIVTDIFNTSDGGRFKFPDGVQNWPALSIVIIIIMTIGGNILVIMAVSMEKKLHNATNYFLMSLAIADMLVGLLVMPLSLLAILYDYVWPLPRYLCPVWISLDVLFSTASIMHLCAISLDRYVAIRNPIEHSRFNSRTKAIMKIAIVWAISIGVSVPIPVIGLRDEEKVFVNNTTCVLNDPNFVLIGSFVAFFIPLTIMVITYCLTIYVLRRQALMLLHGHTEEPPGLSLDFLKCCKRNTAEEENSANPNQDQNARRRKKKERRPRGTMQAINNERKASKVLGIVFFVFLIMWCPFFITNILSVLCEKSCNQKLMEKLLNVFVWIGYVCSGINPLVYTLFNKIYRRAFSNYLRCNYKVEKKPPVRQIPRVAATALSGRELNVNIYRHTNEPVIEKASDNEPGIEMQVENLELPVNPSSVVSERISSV
Put plainly: Inhibition of 5HT2C (receptor).

For assay [10], the target named is T3, Growth hormone secretagogue receptor type 1 (Homo sapiens, UniProt Q92847). Put plainly: Agonist activity at human GHSR expressed in CHO cells assessed as increase in ghrelin-induced [3H]IP accumulation at 10 uM after 1 hr by scintillation counting relative to ghrelin. It counts as functional, cell-based. The method, boiled down: as §1
In assay [11] the target is Muscarinic acetylcholine receptor M3 (Homo sapiens, UniProt P20309). Put plainly: Inhibition of muscarinic M3 receptor.
The target in assay [12] is T3, Growth hormone secretagogue receptor type 1. The experiment in a line: Antagonist activity at human GHSR expressed in CHOK1 cells assessed as inhibition of ghrelin-induced intracellular calcium flux by aequorin flash luminescence assay. It is filed as functional, cell-based, CHO-K1. The method, boiled down:
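Aequorin flash luminescence in CHO-K1 cells stably co-expressing human ghrelin receptor and aequorin. […] IC50 values are means of three determinations.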
A general note: A change in cytosolic calcium serves as a functional read-out for many receptors and channels.

The next assay deals with D(2) dopamine receptor (Homo sapiens, UniProt P14416). The experiment in a line: Inhibition of dopamine D2 receptor.
The target of assay [13] is Growth hormone secretagogue receptor type 1 (Rattus norvegicus) (UniProt O08725). Put plainly: Inhibition of rat GHSR expressed in CHOK1 cells assessed as inhibition of ghrelin-induced intracellular calcium flux by aequorin flash luminescence assay. It counts as functional, cell-based. The conditions noted are these: CHO-K1.
The target is the same in assay [14]. The experiment in a line: Agonist activity at rat GHSR expressed in CHO cells assessed as increase in ghrelin-induced [3H]IP accumulation at 1 uM after 1 hr by scintillation counting relative to ghrelin. It is filed as functional, cell-based. In a few lines:
as §1

The target is the same in assay [15]. The experiment in a line: Agonist activity at rat GHSR expressed in CHO cells assessed as increase in ghrelin-induced [3H]IP accumulation at 0.1 uM after 1 hr by scintillation counting relative to ghrelin. It is filed as functional, cell-based. The method, boiled down:
as §1

A value given as a limit tells only on which side of the number the result lay.

Sequence of Sodium-dependent noradrenaline transporter (P23975 whole entry): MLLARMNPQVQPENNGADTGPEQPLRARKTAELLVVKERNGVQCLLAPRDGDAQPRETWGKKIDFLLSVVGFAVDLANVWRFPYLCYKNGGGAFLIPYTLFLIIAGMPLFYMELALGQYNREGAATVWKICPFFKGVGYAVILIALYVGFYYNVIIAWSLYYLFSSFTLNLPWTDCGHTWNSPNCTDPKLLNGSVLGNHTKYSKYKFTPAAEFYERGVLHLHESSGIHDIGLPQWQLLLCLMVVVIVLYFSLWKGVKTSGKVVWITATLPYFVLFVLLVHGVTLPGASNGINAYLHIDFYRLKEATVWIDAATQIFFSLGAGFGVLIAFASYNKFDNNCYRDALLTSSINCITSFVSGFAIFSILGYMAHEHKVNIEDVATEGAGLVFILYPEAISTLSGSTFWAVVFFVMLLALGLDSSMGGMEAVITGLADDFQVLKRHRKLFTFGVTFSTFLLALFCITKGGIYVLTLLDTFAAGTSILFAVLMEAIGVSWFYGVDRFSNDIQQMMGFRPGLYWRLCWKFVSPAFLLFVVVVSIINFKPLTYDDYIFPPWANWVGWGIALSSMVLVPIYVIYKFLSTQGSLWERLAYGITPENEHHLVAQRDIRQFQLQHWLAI
T3 sequence (Q92847 whole entry): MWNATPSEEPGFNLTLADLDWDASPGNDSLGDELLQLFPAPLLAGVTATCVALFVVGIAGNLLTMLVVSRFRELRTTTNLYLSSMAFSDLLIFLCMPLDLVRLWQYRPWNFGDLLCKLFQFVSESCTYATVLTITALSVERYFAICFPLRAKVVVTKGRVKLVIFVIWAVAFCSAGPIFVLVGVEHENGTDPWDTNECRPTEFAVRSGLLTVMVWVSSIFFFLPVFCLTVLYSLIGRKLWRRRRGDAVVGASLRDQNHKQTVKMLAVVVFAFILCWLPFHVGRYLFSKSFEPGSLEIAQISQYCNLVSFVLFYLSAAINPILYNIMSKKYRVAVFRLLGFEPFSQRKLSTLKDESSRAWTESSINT
Sequence of Sodium-dependent dopamine transporter (Q01959 whole entry): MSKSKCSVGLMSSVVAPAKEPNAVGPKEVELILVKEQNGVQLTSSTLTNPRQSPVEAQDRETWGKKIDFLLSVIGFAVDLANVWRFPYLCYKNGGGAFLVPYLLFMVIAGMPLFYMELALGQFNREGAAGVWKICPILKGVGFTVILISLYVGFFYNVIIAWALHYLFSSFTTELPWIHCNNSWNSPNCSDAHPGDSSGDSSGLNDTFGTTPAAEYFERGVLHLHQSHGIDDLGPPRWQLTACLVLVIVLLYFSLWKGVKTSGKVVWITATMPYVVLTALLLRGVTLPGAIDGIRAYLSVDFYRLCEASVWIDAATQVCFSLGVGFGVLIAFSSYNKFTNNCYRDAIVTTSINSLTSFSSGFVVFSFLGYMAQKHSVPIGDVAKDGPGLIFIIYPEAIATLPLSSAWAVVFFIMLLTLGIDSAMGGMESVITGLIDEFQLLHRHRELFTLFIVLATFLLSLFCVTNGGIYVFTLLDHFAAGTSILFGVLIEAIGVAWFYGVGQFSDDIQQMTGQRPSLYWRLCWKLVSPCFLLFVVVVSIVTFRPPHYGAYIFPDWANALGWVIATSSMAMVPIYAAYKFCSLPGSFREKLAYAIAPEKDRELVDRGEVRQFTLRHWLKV
Sequence of Growth hormone secretagogue receptor type 1 (Rattus norvegicus) (O08725 whole entry): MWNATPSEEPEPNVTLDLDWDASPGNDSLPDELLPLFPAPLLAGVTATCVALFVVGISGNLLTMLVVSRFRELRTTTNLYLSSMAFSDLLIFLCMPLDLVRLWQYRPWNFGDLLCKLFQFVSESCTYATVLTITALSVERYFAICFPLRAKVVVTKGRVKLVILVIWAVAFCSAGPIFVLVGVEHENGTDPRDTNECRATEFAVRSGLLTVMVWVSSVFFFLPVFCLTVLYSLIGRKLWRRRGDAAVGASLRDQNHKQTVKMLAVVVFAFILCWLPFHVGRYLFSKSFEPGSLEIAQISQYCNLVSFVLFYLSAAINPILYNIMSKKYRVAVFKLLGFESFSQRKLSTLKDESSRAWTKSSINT
Sequence of Histamine H2 receptor (P25021 whole entry): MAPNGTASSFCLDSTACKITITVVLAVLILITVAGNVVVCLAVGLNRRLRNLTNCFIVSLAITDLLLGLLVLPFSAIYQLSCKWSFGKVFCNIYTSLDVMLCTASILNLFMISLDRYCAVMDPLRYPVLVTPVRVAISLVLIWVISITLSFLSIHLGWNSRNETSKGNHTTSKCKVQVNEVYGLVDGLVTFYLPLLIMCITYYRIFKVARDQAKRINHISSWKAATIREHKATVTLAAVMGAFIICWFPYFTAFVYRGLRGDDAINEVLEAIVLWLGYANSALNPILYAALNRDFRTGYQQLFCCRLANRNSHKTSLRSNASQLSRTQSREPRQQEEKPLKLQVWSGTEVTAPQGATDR
Sequence of D(2) dopamine receptor (P14416 whole entry): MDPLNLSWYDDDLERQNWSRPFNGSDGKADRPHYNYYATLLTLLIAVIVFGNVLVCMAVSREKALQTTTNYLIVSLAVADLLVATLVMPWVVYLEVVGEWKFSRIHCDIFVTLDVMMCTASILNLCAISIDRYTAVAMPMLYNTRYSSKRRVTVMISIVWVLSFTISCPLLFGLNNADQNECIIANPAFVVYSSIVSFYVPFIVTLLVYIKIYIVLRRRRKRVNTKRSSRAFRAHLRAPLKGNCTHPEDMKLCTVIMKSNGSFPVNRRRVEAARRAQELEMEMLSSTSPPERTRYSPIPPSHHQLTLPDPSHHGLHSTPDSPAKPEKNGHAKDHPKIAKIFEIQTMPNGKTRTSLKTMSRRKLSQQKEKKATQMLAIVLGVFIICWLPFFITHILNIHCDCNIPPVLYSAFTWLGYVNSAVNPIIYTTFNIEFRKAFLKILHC
Sequence of 5-hydroxytryptamine receptor 2A (P28223 whole entry): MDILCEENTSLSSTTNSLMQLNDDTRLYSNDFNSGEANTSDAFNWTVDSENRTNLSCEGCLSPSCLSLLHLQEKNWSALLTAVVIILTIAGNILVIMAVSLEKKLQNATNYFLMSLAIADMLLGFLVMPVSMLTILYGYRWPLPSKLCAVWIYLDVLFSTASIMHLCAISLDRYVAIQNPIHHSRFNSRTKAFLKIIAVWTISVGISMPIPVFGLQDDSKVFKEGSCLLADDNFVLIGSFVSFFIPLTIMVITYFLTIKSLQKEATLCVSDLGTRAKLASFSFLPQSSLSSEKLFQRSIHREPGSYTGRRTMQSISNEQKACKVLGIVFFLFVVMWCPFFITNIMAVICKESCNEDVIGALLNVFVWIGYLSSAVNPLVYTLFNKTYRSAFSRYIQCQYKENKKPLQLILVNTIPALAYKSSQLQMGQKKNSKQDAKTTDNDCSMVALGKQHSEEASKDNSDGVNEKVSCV
Sequence of D(3) dopamine receptor (P35462 whole entry): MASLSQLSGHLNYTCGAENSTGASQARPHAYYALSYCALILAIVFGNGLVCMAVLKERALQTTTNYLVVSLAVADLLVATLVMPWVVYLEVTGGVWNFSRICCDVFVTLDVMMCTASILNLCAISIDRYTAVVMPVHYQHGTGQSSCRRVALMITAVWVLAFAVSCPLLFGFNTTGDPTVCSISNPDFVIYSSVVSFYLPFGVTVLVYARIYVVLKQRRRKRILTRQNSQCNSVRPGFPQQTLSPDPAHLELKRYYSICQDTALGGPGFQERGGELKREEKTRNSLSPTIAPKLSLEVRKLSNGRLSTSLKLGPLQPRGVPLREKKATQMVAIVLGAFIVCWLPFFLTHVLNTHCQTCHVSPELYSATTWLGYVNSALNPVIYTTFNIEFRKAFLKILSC
Sequence of Muscarinic acetylcholine receptor M3 (P20309 whole entry): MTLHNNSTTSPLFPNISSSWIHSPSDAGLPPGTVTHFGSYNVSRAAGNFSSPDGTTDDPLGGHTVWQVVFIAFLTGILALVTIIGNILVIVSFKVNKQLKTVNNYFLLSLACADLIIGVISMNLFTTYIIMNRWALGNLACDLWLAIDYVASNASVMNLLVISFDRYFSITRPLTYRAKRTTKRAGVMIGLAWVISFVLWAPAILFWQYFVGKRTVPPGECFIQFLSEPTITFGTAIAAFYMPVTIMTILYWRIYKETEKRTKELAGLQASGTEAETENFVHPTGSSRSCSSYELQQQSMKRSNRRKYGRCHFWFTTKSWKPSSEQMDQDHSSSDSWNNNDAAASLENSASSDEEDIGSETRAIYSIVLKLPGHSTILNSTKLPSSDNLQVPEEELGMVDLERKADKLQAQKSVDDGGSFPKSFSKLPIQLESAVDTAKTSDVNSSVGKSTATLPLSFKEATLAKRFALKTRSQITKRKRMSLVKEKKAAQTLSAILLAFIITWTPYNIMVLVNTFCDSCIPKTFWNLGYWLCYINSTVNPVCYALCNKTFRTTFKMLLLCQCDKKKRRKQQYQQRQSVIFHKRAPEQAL
Sequence of Kappa-type opioid receptor (P41145 whole entry): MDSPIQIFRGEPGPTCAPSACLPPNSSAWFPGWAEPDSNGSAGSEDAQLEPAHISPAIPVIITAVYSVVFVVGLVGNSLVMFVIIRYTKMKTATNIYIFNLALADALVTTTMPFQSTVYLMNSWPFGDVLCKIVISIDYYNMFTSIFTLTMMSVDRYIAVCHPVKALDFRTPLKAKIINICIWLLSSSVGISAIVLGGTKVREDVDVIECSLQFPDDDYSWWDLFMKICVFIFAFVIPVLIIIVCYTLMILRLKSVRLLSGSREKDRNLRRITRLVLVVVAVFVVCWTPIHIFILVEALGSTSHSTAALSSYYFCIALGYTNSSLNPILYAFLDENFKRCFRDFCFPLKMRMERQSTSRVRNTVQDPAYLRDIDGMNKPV

Broadly, the Ki is a dissociation constant, usually derived from enzyme kinetics or from competition with a known ligand. Read a low Ki as higher affinity. One may read the IC50 as the concentration at which inhibition is half-maximal. In the case of `C[C@H]1CN(C(=O)c2ccc(-c3ccccc3Cl)cc2)CCN1C(=O)c1ccc2cc[nH]c2c1`, the inhibitory constant (Ki) (in assay [1]; in assay [4]; at Histamine H2 receptor; in assay [5]; in assay [6]; in assay [7]) was more than 10 µM in each case. The Ki (on D(3) dopamine receptor; in [8]; on Mu-type opioid receptor; in assay [9]; in assay [11]; at D(2) dopamine receptor) was more than 10 µM in each case. Moreover, the Activity in [2] was found to be 24%; in assay [3], 32%; in assay [10], 35%. Also, the IC50 in assay [12] turned out to be 0.0021 µM.
Regarding `C[C@H]1CN(C(=O)c2ccc(-c3ccncc3F)c(F)c2)CCN1C(=O)c1ccc2cc[nH]c2c1`, in assay [3], the Activity was -1%. The IC50 in [13] turned out to be 0.045 µM; in [12], 0.042 µM.
Regarding `C[C@H]1CN(C(=O)c2ccc(-c3ccccc3C(F)(F)F)cc2)CCN1C(=O)c1ccc2cc[nH]c2c1`, the Ki (in assay [1]; in [4]; at Histamine H2 receptor; in [5]; in assay [6]; in assay [7]) was more than 10 µM throughout. The Ki (at D(3) dopamine receptor; in [8]; on Mu-type opioid receptor; in assay [9]; in assay [11]; on D(2) dopamine receptor) was more than 10 µM each time. Moreover, the Activity in assay [2] came out at 21%; in assay [3] it was 28%; in assay [10], 24%. The IC50 in assay [12] was found to be 0.0041 µM.
As for `C[C@H]1CN(C(=O)c2ccc(-c3ccccc3)cc2)CCN1C(=O)c1ccc2cc[nH]c2c1`, the Ki (in assay [1]; in [4]; at Histamine H2 receptor; in assay [5]; in assay [6]; in [7]) was more than 10 µM in each case. The Ki (on D(3) dopamine receptor; in [8]; on Mu-type opioid receptor; in assay [9]; in [11]; on D(2) dopamine receptor) was more than 10 µM each time. For the same molecule, the Activity came out at 26% in [3] and 29% in assay [10]. Moreover, the IC50 in [12] came out at 0.006 µM.
In the case of `COc1ccc(-c2ccc(C(=O)N3CCN(C(=O)c4ccc5cc[nH]c5c4)[C@@H](C)C3)cc2)cc1`, the Ki (in assay [1]; in assay [4]; on Histamine H2 receptor; in assay [5]; in assay [6]; in assay [7]) was more than 10 µM in each case. In addition, the Ki (on D(3) dopamine receptor; in assay [8]; on Mu-type opioid receptor; in assay [9]; in assay [11]; on D(2) dopamine receptor) was more than 10 µM in each case. Besides, the Activity in [3] came to 34%; in [10], 33%. In addition, the IC50 in [12] amounted to 0.007 µM.
Turning to `Cc1ccccc1-c1ccc(C(=O)N2CCN(C(=O)c3ccc4cc[nH]c4c3)[C@@H](C)C2)cc1`, the Ki (in [1]; in assay [4]; on Histamine H2 receptor; in assay [5]; in [6]; in [7]) was more than 10 µM each time. Besides, the Ki (on D(3) dopamine receptor; in assay [8]; at Mu-type opioid receptor; in assay [9]; in assay [11]; at D(2) dopamine receptor) was more than 10 µM in each case. The Activity in assay [2] was 18%; in assay [3] it was 31%; in [10], 32%. The IC50 in assay [12] was found to be 0.0029 µM.
Take `COc1cccc(-c2ccc(C(=O)N3CCN(C(=O)c4ccc5cc[nH]c5c4)[C@@H](C)C3)cc2)c1`: the inhibition constant Ki (in [1]; in assay [4]; on Histamine H2 receptor; in [5]; in assay [6]; in assay [7]) was more than 10 µM throughout. For the same molecule, the Ki (on D(3) dopamine receptor; in [8]; at Mu-type opioid receptor; in assay [9]; in assay [11]; on D(2) dopamine receptor) was more than 10 µM each time. Moreover, the Activity in assay [2] stood at 40%; in assay [3] it was 46%; in assay [10], 45%. Besides, in assay [12], the IC50 was determined as 0.012 µM.
As to `O=C(c1ccc(-c2ccccc2)cc1)N1CCN(C(=O)c2ccc3cc[nH]c3c2)CC1`, the Ki (in assay [1]; in assay [4]; at Histamine H2 receptor; in assay [5]; in [6]; in assay [7]) was more than 10 µM each time. In addition, the Ki (at D(3) dopamine receptor; in assay [8]; at Mu-type opioid receptor; in assay [9]; in [11]; at D(2) dopamine receptor) was more than 10 µM in each case. The Activity in assay [3] stood at 14%; in [14], 14%; in assay [15] it was 24%; in assay [10] it was 18%. Besides, the IC50 in [12] came out at 0.1 µM.
On to `C[C@H]1CN(C(=O)c2ccc(-c3ccncc3F)cc2)CCN1C(=O)c1ccc2cc[nH]c2c1`, for which, in [3], the Activity is -2%. Moreover, the IC50 in assay [13] was 0.049 µM; in assay [12] it was 0.031 µM.

Source of the values: ChEMBL document CHEMBL1154934, “Identification of piperazine-bisamide GHSR antagonists for the treatment of obesity” (Bioorg Med Chem Lett, 2010).
